Compound activity (PubChem BioAssay)
PAFAH2 FP inh: PAFAH2 enzyme inhibitors, primary screen, biochemical, fluorescence polarization, human; Platelet-activating factor acetylhydrolase 2, cytoplasmic (Homo sapiens), Q99487; recombinant PAFAH2, FP-rhodamine activity probe; inhibition, % at 3.39 µM; 340,000 tested, 0.99% active;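 active means inhibition above the mean over all tested compounds plus 3 SD, cut at about 30% in these data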;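 further: inhibitors block probe labeling of enzyme so polarization drops; 0% = enzyme with DMSO and 100% = wells lacking PAFAH2 protein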
PAFAH1B3 inh: PAFAH1B3 enzyme inhibitors, primary screen, biochemical, fluorescence polarization, human. Platelet-activating factor acetylhydrolase IB subunit alpha1 (Homo sapiens), Q15102. recombinant PAFAH1B3, FP-rhodamine probe. inhibition, % at 3.39 µM. 340,000 tested, 0.28% active. AID 492972, 2010;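 active means inhibition above the screen-wide average of all tested compounds plus 3 SD, cut at about 25% in these data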;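 further: 0% = enzyme with DMSO only and 100% = wells lacking PAFAH1B3 protein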
ARFGAP1 inhibitor: inhibitors of rat ARFGAP1 GAP activity, primary screen, biochemical, fluorescence polarization, GDP tracer. Arfgap1-stimulated ARF1 GTP hydrolysis, GDP FP detection. inhibition, % at 16.5 µM. ADP-ribosylation factor GTPase-activating protein 1 (Rattus norvegicus), Q62848. AID 651572, 2012. 360,000 tested, 0.26% active;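 active means inhibition above a per-plate limit, mean inhibition of low control wells plus 3 SD, cut at about 25% in these data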;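 further: 0% = DMSO wells with enzyme and 100% = wells lacking Arfgap1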
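Material: rat Arfgap1 catalytic domain, aa 1-136; also added: human ARF1(Δ1-17)-GTP substrate; compound dosing: one concentration, 16.5 µM, DMSO 1.26%; incubation: GTP hydrolysis reaction 2 h at 25 °C; measured by: Tracer-displacement fluorescence polarization with EDTA stop, 620/688 nm; evaluation: % inhibition from polarization; repeats: one replicate per compound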
pPAFAH FP inh: pPAFAH enzyme inhibitors, primary screen, biochemical, fluorescence polarization, human; AID 463082, 2010; Platelet-activating factor acetylhydrolase (Homo sapiens), Q13093; recombinant pPAFAH, FP-rhodamine probe fluorescence polarization; 330,000 tested, 1.5% active; inhibition, % at 3.39 µM;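 active means inhibition above the mean inhibition across the screen plus 3 SD, cut at about 25% in these data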;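 further: inhibitors block binding of the rhodamine activity-based probe so polarization drops; 0% = enzyme with DMSO and 100% = wells lacking pPAFAH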
Target sequence (Q13093 whole entry, looked up): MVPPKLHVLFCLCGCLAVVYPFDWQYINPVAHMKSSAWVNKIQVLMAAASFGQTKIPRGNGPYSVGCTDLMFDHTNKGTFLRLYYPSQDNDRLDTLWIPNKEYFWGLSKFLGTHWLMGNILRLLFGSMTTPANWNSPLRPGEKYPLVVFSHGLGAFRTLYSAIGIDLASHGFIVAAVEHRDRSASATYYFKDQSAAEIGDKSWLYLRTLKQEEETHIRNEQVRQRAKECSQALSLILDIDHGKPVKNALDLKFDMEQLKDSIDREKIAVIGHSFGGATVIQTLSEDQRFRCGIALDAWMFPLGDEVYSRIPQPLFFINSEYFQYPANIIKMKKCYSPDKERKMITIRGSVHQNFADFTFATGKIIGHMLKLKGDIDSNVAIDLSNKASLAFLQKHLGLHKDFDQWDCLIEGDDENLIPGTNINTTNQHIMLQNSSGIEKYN
PAFAH1B2 FP inh: PAFAH1B2 enzyme inhibitors, primary screen, biochemical, fluorescence polarization, human. Platelet-activating factor acetylhydrolase IB subunit alpha2 (Homo sapiens), P68402. recombinant PAFAH1B2, FP-rhodamine activity probe. inhibition, % at 3.39 µM. 340,000 tested, 1.2% active. AID 492953, 2010;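 active means inhibition above the mean of all tested compounds plus 3 SD, cut at about 24% in these data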;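 further: 0% = enzyme with DMSO and 100% = wells lacking PAFAH1B2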
ASAP1 inh: inhibitors of human ASAP1 ArfGAP activity, primary screen, biochemical, fluorescence polarization; Arf-GAP with SH3 domain, ANK repeat and PH domain-containing protein 1 (Homo sapiens), …; inhibition, % at 16.5 µM; 360,000 tested, 0.19% active; ASAP1-stimulated ARF1 GTP hydrolysis, GDP FP detection; in the data active means inhibition above about 25%;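 further: 0% = vehicle with enzyme and substrate and 100% = no enzyme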
ASAP1 inh confirm: ASAP1 GAP activity inhibitors, confirmation, biochemical, fluorescence polarization, human, triplicate. shares compounds with ASAP1 inh. ASAP1-stimulated Arf1 GTPase, GDP fluorescence polarization. inhibition, % at 16.5 µM. 620 tested, 37% active. AID 624431, 2012;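 active means mean inhibition over triplicates exceeds the hit threshold derived for the earlier primary screening run, cut at about 25% in these data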
Starred values were filed as active, the others as inactive; / = no result given. This is a sample that favours compounds with a hit; in the whole collection about 2.7% have one here.

SMILES | PAFAH2 FP inh | PAFAH1B3 inh | ARFGAP1 inhibitor | pPAFAH FP inh | PAFAH1B2 FP inh | ASAP1 inh | ASAP1 inh confirm
COC1=C(Br)C(=O)c2nc(C)ccc2C1=O | / | / | 5 | / | / | 27* | 4
CCOCCn1c(=O)c2c(nc3n2CCCN3CCc2ccccc2)n(C)c1=O | -8 | -3 | 13 | 4 | 3 | -7 | /
N#Cc1ccc(OCCCN2CCC(C(O)(c3ccccc3)c3ccccc3)CC2)cc1 | / | / | -6 | / | / | 25* | -3
Cc1nnc2sc(-c3ccc(NC(=O)c4ccc(-c5ccc(Cl)cc5Cl)o4)cc3)nn12 | -20 | -22 | 20 | 2 | -11 | 112* | 55*
Clc1ccc(Oc2cccc(/C=N/n3cnnc3)c2)cc1 | 3 | 6 | 7 | 12 | 14 | 9 | /
CC1(c2cccc(Br)c2)NC(=O)N(CC(=O)c2ccc3c(c2)OCO3)C1=O (stereo not drawn) | / | / | 15 | / | / | 15 | /
CCN1C=C(Cc2cccs2)C2=C(C1)C(c1cccs1)C(C#N)=C(N)O2 (stereo not drawn) | 14 | 8 | -4 | 20 | -2 | 25* | 7
CCOc1ccc2[nH]c(C(=O)N/N=C/c3cc(OC)c(OC)c(OC)c3)cc2c1 | -9 | 20 | 20 | 12 | 15 | 27* | 51*
N#CC(C#N)=C1C=C2C=C(N3CCCCCC3)CCC2CC1 (stereo not drawn) | 21 | 22 | 2 | / | 6 | -7 | /
COc1cc2sc3ccc(C#Cc4ccccn4)cc3c(=O)c2cc1OC | -1 | 1 | 12 | -9 | -8 | 31* | 28*
N#Cc1ccc(OCC(=O)Nc2ccc3[nH]c(=O)[nH]c3c2)cc1 | 4 | 8 | -10 | 5 | 2 | -6 | /
O=C(NCc1ccccc1)[C@@H]1CCCN1C(=O)[C@H]1CCCN1C(=O)C1CCCCC1 | / | / | 14 | / | / | -1 | /
Cc1ccc(-c2nc(Nc3cccc(O)c3)c3ccccc3n2)cc1 | -9 | 10 | 20 | -2 | -3 | 29* | 19
C[C@H](CO)N1C[C@H](C)[C@@H](CN(C)Cc2ccc(Cl)c(Cl)c2)Oc2ccc(NC(=O)Cn3cnnn3)cc2C1=O | -5 | 2 | -6 | -3 | 3 | 11 | /
CC1(C)CC(=O)C=C(NCCN2CCN(C(=S)NC3CCCCC3)CC2)C1 | -1 | 12 | 18 | 3 | -7 | -3 | /
O=C(CN1CCOCC1)Nc1cccc(S(=O)(=O)N2CCCCCC2)c1 | 5 | -1 | 5 | 2 | 1 | 27* | 4
COc1ccc(C(=O)CCC(=O)Nc2cccnc2)cc1OC | 4 | 4 | 9 | -13 | 1 | -14 | /
COc1ccccc1C(=O)NNC(=O)c1ccc(NC(=O)CC(C)C)cc1 | 8 | 4 | 3 | 1 | -1 | 6 | /
Oc1ccc(Cl)cc1-c1cc(-c2cccc(Br)c2)n[nH]1 | -8 | 6 | 20 | 1 | -1 | 28* | 27*
COc1ccc2oc(C(=O)OCC(=O)N3CCC(C)CC3)c(C)c2c1 | -5 | 1 | 15 | 2 | 1 | 27* | 15
CC(C)n1c(-c2ccc(C(C)(C)C)cc2)n[nH]c1=S | -6 | -2 | 13 | 8 | 5 | 26* | 6
